Laboratory results published in ChEMBL document CHEMBL2413060, “Synthesis, biological evaluation and molecular docking studies of some pyrimidine derivatives” (2013).

What was measured:
Assay type in all cases: functional
786-0 = test: Cytotoxicity against human 786-0 cells
MDA-MB-231 = test: Cytotoxicity against human MDA-MB-231 cells
Method in brief: (§1)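 Five-dose in vitro screen on the full sixty human tumour cell line panel. Three response parameters derived per cell line: GI50, TGI and LC50, given in μM.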

SNB-19 = test: Cytotoxicity against human SNB19 cells; method in brief: as §1
HOP-62 [1] = test: Cytotoxicity against human HOP62 cells assessed as growth inhibition at 10 uM; conditions: read-out: GI
IGROV-1 [2] = test: Cytotoxicity against human IGROV1 cells
CAKI-1 = test: Cytotoxicity against human Caki1 cells assessed as growth inhibition at 10 uM; conditions: read-out: GI
DU-145 = test: Cytotoxicity against human DU145 cells
U-251 = test: Cytotoxicity against human U251 cells
Method in brief: (§2)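 Five-dose in vitro screen across the full sixty-cell human tumour line panel. Three response parameters were derived from the dose-response data: GI50, TGI and LC50, expressed in μM/l.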

K562 = test: Cytotoxicity against human K562 cells
SN12C = test: Cytotoxicity against human SN12C cells; method in brief: as §1
NCI-H226 = test: Cytotoxicity against human NCI-H226 cells; method in brief: as §1
HCT-116 = test: Cytotoxicity against human HCT116 cells
Hs-578T = test: Cytotoxicity against human Hs578T cells
SW-620 = test: Cytotoxicity against human SW620 cells; method in brief: as §1
MCF7 [3] = test: Cytotoxicity against human MCF7 cells assessed as growth inhibition at 10 uM; conditions: read-out: GI
Method in brief: (§3)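 Single-dose screen on human tumour cell lines. Growth of treated cells is expressed as percent of untreated growth, plotted as a mean graph, and reported as percent growth inhibition.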

CCRF-CEM = test: Cytotoxicity against human CCRF-CEM cells
Shigella flexneri = test: Antibacterial activity against Shigella flexneri ATCC 15391 assessed as diameter of inhibition zone at 1 mg/ml after 24 hrs by cup diffusion method (reference value: 17 mm); conditions: ATCC 15391, 24 h, read-out: DIZ
HOP-92 [4] = test: Cytotoxicity against human HOP92 cells assessed as growth inhibition at 10 uM; conditions: read-out: GI
SNB-75 [5] = test: Cytotoxicity against human SNB75 cells; method in brief: as §1
NCI-H23 = test: Cytotoxicity against human NCI-H23 cells; method in brief: as §1
OVCAR-3 = test: Cytotoxicity against human OVCAR3 cells; method in brief: as §1
MOLT-4 = test: Cytotoxicity against human MOLT4 cells; method in brief: as §1
PC-3 = test: Cytotoxicity against human PC3 cells; method in brief: as §1
SNB-75 [6] = test: Cytotoxicity against human SNB75 cells assessed as growth inhibition at 10 uM; conditions: read-out: GI; method in brief: as §3
UACC-257 = test: Cytotoxicity against human UACC257 cells; method in brief: as §2
UACC-62 = test: Cytotoxicity against human UACC62 cells assessed as growth inhibition at 10 uM; conditions: read-out: GI
Method in brief: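 Single-dose screen in a sixty-cell human tumour line panel; percent growth of treated cells relative to untreated was read and reported as percentage growth inhibition, shown as a mean graph. Compounds meeting the threshold inhibition criteria went on to five-dose testing.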

NCI-H322M = test: Cytotoxicity against human NCI-H322M cells; method in brief: as §1
HOP-62 [7] = test: Cytotoxicity against human HOP62 cells
MCF7 [8] = test: Cytotoxicity against human MCF7 cells; method in brief: as §1
IGROV-1 [9] = test: Cytotoxicity against human IGROV1 cells assessed as growth inhibition at 10 uM; conditions: read-out: GI
OVCAR-4 = test: Cytotoxicity against human OVCAR4 cells; method in brief: as §1
Staphylococcus aureus = test: Antibacterial activity against Staphylococcus aureus ATCC 6538P assessed as diameter of inhibition zone at 1 mg/ml after 24 hrs by cup diffusion method (reference value: 15 mm); conditions: read-out: DIZ
A549 = test: Cytotoxicity against human A549/ATCC cells
RPMI-8226 [10] = test: Cytotoxicity against human RPMI8226 cells; method in brief: as §1
RPMI-8226 [11] = test: Cytotoxicity against human RPMI8226 cells assessed as growth inhibition at 10 uM; conditions: read-out: GI; method in brief: as §3
HCC 2998 = test: Cytotoxicity against human HCC2998 cells
HOP-92 [12] = test: Cytotoxicity against human HOP92 cells
SK-OV-3 = test: Cytotoxicity against human SKOV3 cells; method in brief: as §1
T47D = test: Cytotoxicity against human T47D cells assessed as growth inhibition at 10 uM; conditions: read-out: GI; method in brief: as §3
[13] = read-out: LC50 (the source's name)

In the case of N#Cc1c(-c2ccccc2)nc(SCC2CO2)nc1N1CCOCC1 (stereo not given), the GI50 (786-0) is reported as 2.7 µM, the TGI (786-0) is reported as 21.3 µM and the CC50 (786-0; [13]) is reported as over 100 µM. It also gave a GI50 (MDA-MB-231) of 10 µM, a TGI (MDA-MB-231) of over 100 µM and a CC50 (MDA-MB-231; [13]) of over 100 µM. The GI50 (SNB-19) was 84.5 µM, the TGI (SNB-19) was over 100 µM and the CC50 (SNB-19; [13]) was over 100 µM. It also gave an inhibition of growth at 10 µM (HOP-62 [1]) of 45.7%, a GI50 (IGROV-1 [2]) of 1.79 µM and a TGI (IGROV-1 [2]) of 23.3 µM. For the same compound, the CC50 (IGROV-1 [2]; [13]) was over 100 µM, the inhibition of growth at 10 µM (CAKI-1) was 61.4% and the GI50 (DU-145) was 13.4 µM. It also gave a TGI (DU-145) of over 100 µM, a CC50 (DU-145; [13]) of over 100 µM and a GI50 (U-251) of 22.1 µM. It also gave a TGI (U-251) of over 100 µM, a CC50 (U-251; [13]) of over 100 µM and a GI50 (K562) of over 100 µM. It also gave a TGI (K562) of over 100 µM, a CC50 (K562; [13]) of over 100 µM and a GI50 (SN12C) of 16.4 µM. For the same compound, the TGI (SN12C) was over 100 µM, the CC50 (SN12C; [13]) was over 100 µM and the GI50 (NCI-H226) was 10.1 µM. For the same compound, the TGI (NCI-H226) was over 100 µM, the CC50 (NCI-H226; [13]) was over 100 µM and the GI50 (HCT-116) was 18.4 µM. It also gave a TGI (HCT-116) of over 100 µM, a CC50 (HCT-116; [13]) of over 100 µM and a GI50 (Hs-578T) of 1.15 µM. The TGI (Hs-578T) was 6.09 µM, the CC50 (Hs-578T; [13]) was over 100 µM and the GI50 (SW-620) was 25 µM. For the same compound, the TGI (SW-620) was over 100 µM, the CC50 (SW-620; [13]) was over 100 µM and the inhibition of growth at 10 µM (MCF7 [3]) was 55.2%. The GI50 (CCRF-CEM) was over 100 µM, the TGI (CCRF-CEM) was over 100 µM and the CC50 (CCRF-CEM; [13]) was over 100 µM. It also gave a zone of inhibition at 1000 µg/mL (Shigella flexneri) of 18 mm, an inhibition of growth at 10 µM (HOP-92 [4]) of 81.7% and a GI50 (SNB-75 [5]) of 2.15 µM. It also gave a TGI (SNB-75 [5]) of 68.2 µM, a CC50 (SNB-75 [5]; [13]) of over 100 µM and a GI50 (NCI-H23) of 4.48 µM. For the same compound, the TGI (NCI-H23) was over 100 µM, the CC50 (NCI-H23; [13]) was over 100 µM and the GI50 (OVCAR-3) was 4.19 µM. The TGI (OVCAR-3) was 47.8 µM, the CC50 (OVCAR-3; [13]) was over 100 µM and the GI50 (MOLT-4) was 28.9 µM. It also gave a TGI (MOLT-4) of over 100 µM, a CC50 (MOLT-4; [13]) of over 100 µM and a GI50 (PC-3) of 22.1 µM. It also gave a TGI (PC-3) of over 100 µM, a CC50 (PC-3; [13]) of over 100 µM and an inhibition of growth at 10 µM (SNB-75 [6]) of 65.9%. It also gave a GI50 (UACC-257) of 50.7 µM, a TGI (UACC-257) of over 100 µM and a CC50 (UACC-257; [13]) of over 100 µM. The inhibition of growth at 10 µM (UACC-62) was 48.1%, the GI50 (NCI-H322M) was 8.31 µM and the TGI (NCI-H322M) was over 100 µM. It also gave a CC50 (NCI-H322M; [13]) of over 100 µM, a GI50 (HOP-62 [7]) of 4.34 µM and a TGI (HOP-62 [7]) of 75.3 µM. It also gave a CC50 (HOP-62 [7]; [13]) of over 100 µM, a GI50 (MCF7 [8]) of 3.92 µM and a TGI (MCF7 [8]) of over 100 µM. The CC50 (MCF7 [8]; [13]) was over 100 µM, the inhibition of growth at 10 µM (IGROV-1 [9]) was 61.9% and the GI50 (OVCAR-4) was 85.1 µM. The TGI (OVCAR-4) was over 100 µM, the CC50 (OVCAR-4; [13]) was over 100 µM and the zone of inhibition at 1000 µg/mL (Staphylococcus aureus) was 15 mm. The GI50 (A549) was 27.9 µM, the TGI (A549) was over 100 µM and the CC50 (A549; [13]) was over 100 µM. It also gave a GI50 (RPMI-8226 [10]) of 14.1 µM, a TGI (RPMI-8226 [10]) of 91.8 µM and a CC50 (RPMI-8226 [10]; [13]) of over 100 µM. For the same compound, the inhibition of growth at 10 µM (RPMI-8226 [11]) was 52.1%, the GI50 (HCC 2998) was 0.253 µM and the TGI (HCC 2998) was 18.2 µM. It also gave a CC50 (HCC 2998; [13]) of over 100 µM, a GI50 (HOP-92 [12]) of 2.44 µM and a TGI (HOP-92 [12]) of 8.7 µM. It also gave a CC50 (HOP-92 [12]; [13]) of over 100 µM, a GI50 (SK-OV-3) of 14.1 µM and a TGI (SK-OV-3) of 75.2 µM. For the same compound, the CC50 (SK-OV-3; [13]) was over 100 µM and the inhibition of growth at 10 µM (T47D) was 84.6%.
